# Data reported in ChEMBL document CHEMBL1125337, “Synthesis and antibacterial activity of a series of basic amides of teicoplanin and deglucoteicoplanin with polyamines” (J Med Chem, 1992).
# What was measured:
# [1] = system: Streptococcus pyogenes; assay: Minimum inhibitory concentration against Streptococcus pyogenes L 49; assay type: functional
# How it was run: (§1)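 MIC (µg/mL) by microbroth dilution in Todd-Hewitt broth, final inoculum 10^4 cfu/mL, incubated 24 h at 37 °C in air.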
# [2] = system: Pseudomonas aeruginosa; assay: Minimum inhibitory concentration against Pseudomonas aeruginosa ATCC 10145; assay type: functional
# How it was run: (§2)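 MIC (µg/mL) by microbroth dilution in Iso-Sensitest broth; final inoculum 10^4 cfu/mL; 24 h at 37 °C in air.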
# [3] = system: Staphylococcus aureus; assay: Minimum inhibitory concentration against Staphylococcus aureus L 165; assay type: functional; how it was run: as §2
# [4] = system: Streptococcus pyogenes; assay: Minimum inhibitory concentration of compound was determined against Streptococcus pyogenes L 49 in mouse; assay type: functional
# [5] = system: Streptococcus pyogenes; assay: Efficacy of compound administered subcutaneously against Streptococcus pyogenes L 49 Septicemia in mouse; assay type: functional; conditions: sc
# How it was run: (§3)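 Mice were infected intraperitoneally with about 10^5 Strep. pyogenes L 49 cells, about 100 times the 50% lethal dose. Groups of 5–8 mice were treated once right after challenge, by the route stated in the line. ED50 (mg/kg) was derived from percentage survival at each dose on day 7 (Spearman-Kärber).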
# [6] = Association constant to Ac2-L-Lys-D-Ala-D-Ala determined at pH 9; Value ranges from 5E4-7.5E4
# [7] = system: Staphylococcus haemolyticus; assay: Minimum inhibitory concentration against Staphylococcus haemolyticus L 602; assay type: functional; how it was run: as §2
# [8] = system: Staphylococcus epidermidis; assay: Minimum inhibitory concentration against Staphylococcus epidermidis ATCC 12228; assay type: functional; how it was run: as §2
# [9] = system: Streptococcus pneumoniae; assay: Minimum inhibitory concentration against Streptococcus pneumoniae L 44; assay type: functional; how it was run: as §1
# [10] = system: Enterococcus faecalis; assay: Minimum inhibitory concentration against Enterococcus faecalis ATCC 7080; assay type: functional
# How it was run: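 Microbroth dilution MIC (µg/mL), final inoculum 10^4 cfu/mL, incubated 24 h at 37 °C in air.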
# [11] = system: Proteus vulgaris; assay: Minimum inhibitory concentration against Proteus vulgaris ATCC 881; assay type: functional; how it was run: as §2
# [12] = system: Escherichia coli; assay: Minimum inhibitory concentration against Escherichia coli L 47; assay type: functional; how it was run: as §2
# [13] = system: Streptococcus pyogenes; assay: Efficacy of compound administered perorally against Streptococcus pyogenes L 49 Septicemia in mouse; assay type: functional; conditions: po; how it was run: as §3
# [14] = Association constant to Ac2-L-Lys-D-Ala-D-Ala determined at pH 9; Value ranges from (9.5E4-3.5E5)
smiles,measurement,setting,value
NCCCCNCCCNC(=O)[C@H]1NC(=O)[C@H]2NC(=O)[C@H](NC(=O)[C@@H]3NC(=O)[C@H]4NC(=O)[C@@H](Cc5ccc(c(Cl)c5)Oc5cc3cc(c5O)Oc3ccc(cc3Cl)[C@H]2O)NC(=O)[C@H](N)c2ccc(O)c(c2)Oc2cc(O)cc4c2)c2ccc(O)c(c2)-c2c(O)cc(O)cc21,MIC,[1],0.063 µg/mL
same,MIC,[2],8 µg/mL
same,MIC,[3],0.063 µg/mL
same,MIC,[4],0.06 µg/mL
same,ED50,[5],0.31 mg/kg
same,Ka,[6],75000 M⁻¹
same,MIC,[7],0.063 µg/mL
same,MIC,[8],0.063 µg/mL
same,MIC,[9],0.125 µg/mL
same,MIC,[10],0.125 µg/mL
same,MIC,[11],32 µg/mL
same,MIC,[12],2 µg/mL
CC(=O)N[C@@H]1[C@H](O[C@@H]2c3ccc(c(Cl)c3)Oc3cc4cc(c3O[C@@H]3O[C@@H](CO)[C@@H](O)[C@H](O)[C@@H]3NC(=O)CCCCCCC(C)C)Oc3ccc(cc3Cl)C[C@H]3NC(=O)[C@H](N)c5ccc(O)c(c5)Oc5cc(O)cc(c5)[C@H](NC3=O)C(=O)N[C@H]4C(=O)N[C@H]3C(=O)N[C@@H]2C(=O)N[C@H](C(=O)NCCNCCN)c2cc(O)cc(O[C@H]4O[C@H](CO)[C@@H](O)[C@@H](O)[C@@H]4O)c2-c2cc3ccc2O)O[C@@H](CO)[C@@H](O)[C@@H]1O,MIC,[1],0.063 µg/mL
same,MIC,[3],0.25 µg/mL
same,ED50,[5],0.09 mg/kg
same,MIC,[7],0.25 µg/mL
same,MIC,[8],0.063 µg/mL
same,MIC,[9],0.125 µg/mL
same,ED50,[13],60 mg/kg
same,MIC,[10],0.125 µg/mL
same,Ka,[14],350000 M⁻¹
NCCCNCCCCNCCCNC(=O)[C@H]1NC(=O)[C@H]2NC(=O)[C@H](NC(=O)[C@@H]3NC(=O)[C@H]4NC(=O)[C@@H](Cc5ccc(c(Cl)c5)Oc5cc3cc(c5O)Oc3ccc(cc3Cl)[C@H]2O)NC(=O)[C@H](N)c2ccc(O)c(c2)Oc2cc(O)cc4c2)c2ccc(O)c(c2)-c2c(O)cc(O)cc21,MIC,[1],0.063 µg/mL
same,MIC,[2],8 µg/mL
same,MIC,[3],0.063 µg/mL
same,MIC,[4],0.06 µg/mL
same,ED50,[5],0.41 mg/kg
same,Ka,[6],75000 M⁻¹
same,MIC,[7],0.125 µg/mL
same,MIC,[8],0.063 µg/mL
same,MIC,[9],0.125 µg/mL
same,MIC,[10],0.125 µg/mL
same,MIC,[11],64 µg/mL
same,MIC,[12],2 µg/mL
NCCNCCNC(=O)[C@H]1NC(=O)[C@H]2NC(=O)[C@H](NC(=O)[C@@H]3NC(=O)[C@H]4NC(=O)[C@@H](Cc5ccc(c(Cl)c5)Oc5cc3cc(c5O)Oc3ccc(cc3Cl)[C@H]2O)NC(=O)[C@H](N)c2ccc(O)c(c2)Oc2cc(O)cc4c2)c2ccc(O)c(c2)-c2c(O)cc(O)cc21,MIC,[1],0.125 µg/mL
same,MIC,[2],64 µg/mL
same,MIC,[3],0.063 µg/mL
same,Ka,[6],75000 M⁻¹
same,MIC,[7],0.125 µg/mL
same,MIC,[8],0.063 µg/mL
same,MIC,[9],0.125 µg/mL
same,MIC,[10],0.125 µg/mL
same,MIC,[11],64 µg/mL
same,MIC,[12],8 µg/mL
CC(=O)N[C@@H]1[C@H](O[C@@H]2c3ccc(c(Cl)c3)Oc3cc4cc(c3O[C@@H]3O[C@@H](CO)[C@@H](O)[C@H](O)[C@@H]3NC(=O)CCCCCCC(C)C)Oc3ccc(cc3Cl)C[C@H]3NC(=O)[C@H](N)c5ccc(O)c(c5)Oc5cc(O)cc(c5)[C@H](NC3=O)C(=O)N[C@H]4C(=O)N[C@H]3C(=O)N[C@@H]2C(=O)N[C@H](C(=O)NCCCN2CCCCN(CCCN)CCCC2)c2cc(O)cc(O[C@H]4O[C@H](CO)[C@@H](O)[C@@H](O)[C@@H]4O)c2-c2cc3ccc2O)O[C@@H](CO)[C@@H](O)[C@@H]1O,MIC,[1],0.063 µg/mL
same,MIC,[3],0.25 µg/mL
same,ED50,[5],0.06 mg/kg
same,MIC,[7],0.125 µg/mL
same,MIC,[8],0.063 µg/mL
same,MIC,[9],0.125 µg/mL
same,ED50,[13],60 mg/kg
same,MIC,[10],0.125 µg/mL
same,Ka,[14],350000 M⁻¹
NCCNCCCNCCNC(=O)[C@H]1NC(=O)[C@H]2NC(=O)[C@H](NC(=O)[C@@H]3NC(=O)[C@H]4NC(=O)[C@@H](Cc5ccc(c(Cl)c5)Oc5cc3cc(c5O)Oc3ccc(cc3Cl)[C@H]2O)NC(=O)[C@H](N)c2ccc(O)c(c2)Oc2cc(O)cc4c2)c2ccc(O)c(c2)-c2c(O)cc(O)cc21,MIC,[1],0.063 µg/mL
same,MIC,[2],64 µg/mL
same,MIC,[3],0.063 µg/mL
same,Ka,[6],75000 M⁻¹
same,MIC,[7],0.063 µg/mL
same,MIC,[8],0.063 µg/mL
same,MIC,[9],0.125 µg/mL
same,MIC,[10],0.125 µg/mL
same,MIC,[11],128 µg/mL
same,MIC,[12],4 µg/mL
CC(=O)N[C@@H]1[C@H](O[C@@H]2c3ccc(c(Cl)c3)Oc3cc4cc(c3O[C@@H]3O[C@@H](CO)[C@@H](O)[C@H](O)[C@@H]3NC(=O)CCCCCCC(C)C)Oc3ccc(cc3Cl)C[C@H]3NC(=O)[C@H](N)c5ccc(O)c(c5)Oc5cc(O)cc(c5)[C@H](NC3=O)C(=O)N[C@H]4C(=O)N[C@H]3C(=O)N[C@@H]2C(=O)N[C@H](C(=O)NCCNCCNCCNCCNCCN)c2cc(O)cc(O[C@H]4O[C@H](CO)[C@@H](O)[C@@H](O)[C@@H]4O)c2-c2cc3ccc2O)O[C@@H](CO)[C@@H](O)[C@@H]1O,MIC,[1],0.063 µg/mL
same,MIC,[3],0.25 µg/mL
same,ED50,[5],0.08 mg/kg
same,MIC,[7],0.125 µg/mL
same,MIC,[8],0.063 µg/mL
same,MIC,[9],0.125 µg/mL
same,ED50,[13],112 mg/kg
same,MIC,[10],0.125 µg/mL
same,Ka,[14],350000 M⁻¹
N[C@H]1C(=O)N[C@@H]2Cc3ccc(c(Cl)c3)Oc3cc4cc(c3O)Oc3ccc(cc3Cl)[C@@H](O)[C@@H]3NC(=O)[C@H](NC(=O)[C@@H]4NC(=O)[C@@H](NC2=O)c2cc(O)cc(c2)Oc2cc1ccc2O)c1ccc(O)c(c1)-c1c(O)cc(O)cc1[C@@H](C(=O)O)NC3=O [TEICOPLANIN AGLYCON],MIC,[1],0.125 µg/mL
same,MIC,[2],> 128 µg/mL
same,MIC,[3],0.063 µg/mL
same,MIC,[4],0.13 µg/mL
same,ED50,[5],0.95 mg/kg
same,MIC,[7],0.25 µg/mL
same,MIC,[8],0.016 µg/mL
same,MIC,[9],0.125 µg/mL
same,MIC,[10],0.125 µg/mL
same,MIC,[11],128 µg/mL
same,MIC,[12],64 µg/mL
CC(=O)N[C@@H]1[C@H](O[C@@H]2c3ccc(c(Cl)c3)Oc3cc4cc(c3O[C@@H]3O[C@@H](CO)[C@@H](O)[C@H](O)[C@@H]3NC(=O)CCCCCCC(C)C)Oc3ccc(cc3Cl)C[C@H]3NC(=O)[C@H](N)c5ccc(O)c(c5)Oc5cc(O)cc(c5)[C@H](NC3=O)C(=O)N[C@H]4C(=O)N[C@H]3C(=O)N[C@@H]2C(=O)N[C@H](C(=O)NCCCNCCCCNCCCN)c2cc(O)cc(O[C@H]4O[C@H](CO)[C@@H](O)[C@@H](O)[C@@H]4O)c2-c2cc3ccc2O)O[C@@H](CO)[C@@H](O)[C@@H]1O,MIC,[1],0.063 µg/mL
same,MIC,[3],0.125 µg/mL
same,ED50,[5],0.03 mg/kg
same,MIC,[7],0.125 µg/mL
same,MIC,[8],0.063 µg/mL
same,MIC,[9],0.125 µg/mL
same,ED50,[13],81 mg/kg
same,MIC,[10],0.125 µg/mL
same,Ka,[14],350000 M⁻¹
CC(=O)N[C@@H]1[C@H](O[C@@H]2c3ccc(c(Cl)c3)Oc3cc4cc(c3O[C@@H]3O[C@@H](CO)[C@@H](O)[C@H](O)[C@@H]3NC(=O)CCCCCCC(C)C)Oc3ccc(cc3Cl)C[C@H]3NC(=O)[C@H](N)c5ccc(O)c(c5)Oc5cc(O)cc(c5)[C@H](NC3=O)C(=O)N[C@H]4C(=O)N[C@H]3C(=O)N[C@@H]2C(=O)N[C@H](C(=O)NCCCN2CCCCNCCCC2)c2cc(O)cc(O[C@H]4O[C@H](CO)[C@@H](O)[C@@H](O)[C@@H]4O)c2-c2cc3ccc2O)O[C@@H](CO)[C@@H](O)[C@@H]1O,MIC,[1],0.063 µg/mL
same,MIC,[3],0.125 µg/mL
same,ED50,[5],0.08 mg/kg
same,MIC,[7],0.125 µg/mL
same,MIC,[8],0.063 µg/mL
same,MIC,[9],0.125 µg/mL
same,ED50,[13],90 mg/kg
same,MIC,[10],0.125 µg/mL
same,Ka,[14],350000 M⁻¹
